Laboratory results published in article PMC6745485 (Heliyon, 2019).
“And” between values parts separate entries of the source, which are not always exact repeats. Identical values can stand only once. “Also recorded” adds a separate entry of the source. Like-named read-outs stand apart in the source and are kept apart here.

Assays:
mouse PPARα = details: among 12 pyrethroid pesticides; ref Takeuchi et al., 2006; cited from earlier work
human CAR = details: cited from earlier work
rat PXR [1] = molecular target: T1, rat PXR (Rattus norvegicus, UniProt Q9R1A7); test: Rat PXR reporter gene assay in COS-1 cells; assay type: cell-based; details: for Agonistic activity REC20 PXR: concentration showing 20% of the agonistic activity of 1 μM PCN, ±SD
T1 sequence (Q9R1A7 1-431): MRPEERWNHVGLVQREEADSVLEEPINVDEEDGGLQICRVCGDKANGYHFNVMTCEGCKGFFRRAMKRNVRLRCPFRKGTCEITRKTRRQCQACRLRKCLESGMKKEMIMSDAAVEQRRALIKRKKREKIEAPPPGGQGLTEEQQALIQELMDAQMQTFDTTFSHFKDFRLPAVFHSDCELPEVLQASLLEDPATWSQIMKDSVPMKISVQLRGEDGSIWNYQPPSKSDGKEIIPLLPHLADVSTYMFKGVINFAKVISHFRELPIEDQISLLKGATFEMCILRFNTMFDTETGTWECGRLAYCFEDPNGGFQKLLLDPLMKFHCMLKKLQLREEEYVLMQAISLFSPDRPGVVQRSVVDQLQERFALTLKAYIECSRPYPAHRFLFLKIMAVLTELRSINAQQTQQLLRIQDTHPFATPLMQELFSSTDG
Outline: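 COS-1 cells (1×10^4/well) co-transfected with rat PXR expression, reporter and Renilla control plasmids via jetPEI. After 24 h, test compound or 0.1% DMSO added in serum-free D-MEM for 24 h. Dual-luciferase read-out, firefly normalized to Renilla, fold vs vehicle. REC20: concentration reaching 20% of 1 μM PCN activity. Mean ± SD, ≥3 experiments in duplicate; Dunnett's test.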

rat CAR [2] = molecular target: T2, rat CAR (Rattus norvegicus, UniProt Q9QUS1); test: Rat CAR reporter gene assay in COS-1 cells; assay type: cell-based; details: for Agonistic activity REC20 CAR: concentration showing 20% of the agonistic activity of 30 μM artemisinin; for Agonistic activity REC20 CAR / Inverse agonistic activity RIC20 CAR: ±SD; for Inverse agonistic activity RIC20 CAR: concentration showing 80% of the activity of the vehicle control; for CAR inverse agonistic activity (in words) / CAR agonistic activity (in words): up to 30 μM
T2 sequence (Q9QUS1 1-358): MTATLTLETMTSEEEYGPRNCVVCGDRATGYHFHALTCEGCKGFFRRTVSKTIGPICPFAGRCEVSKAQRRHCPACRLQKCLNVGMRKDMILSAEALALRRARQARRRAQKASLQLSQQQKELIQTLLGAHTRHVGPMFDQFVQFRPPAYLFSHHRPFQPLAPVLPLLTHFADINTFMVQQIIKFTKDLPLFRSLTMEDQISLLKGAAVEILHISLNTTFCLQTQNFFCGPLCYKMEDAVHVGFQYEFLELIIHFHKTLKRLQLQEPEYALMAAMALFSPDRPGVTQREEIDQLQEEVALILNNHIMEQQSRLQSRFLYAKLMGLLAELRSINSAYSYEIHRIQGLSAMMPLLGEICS

rat CAR [3] = molecular target: T2, rat CAR; assay type: cell-based; details: 3–10 μM
Outline: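 Microsomal mix: NADPH-generating system plus PB/MC-induced male SD rat liver microsomes (60 mg protein) in pH 7.4 phosphate, 30 min, 37 °C; boiled-microsome control. Extracts dried, redissolved in DMSO, diluted into serum-free medium. CAR-transfected COS-1 cells dosed 12 h after transfection, 24 h exposure. Firefly/Renilla luciferase read as fold vs vehicle; 3 experiments, Student's t-test vs boiled.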

rat PXR [4] = molecular target: T1, rat PXR; assay type: cell-based; details: microsomes of PB- and MC-treated rats, NADPH, vs boiled microsomes
Outline: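 Test compound (1 μmol) incubated 30 min at 37 °C in 0.1 M K,Na-phosphate pH 7.4. Mix held an NADPH-generating system and liver microsomes (60 mg protein) from male SD rats given PB 80 mg/kg i.p. plus MC 25 mg/kg p.o. daily for 3 d. Boiled microsomes were the control. Ethyl acetate extract went into DMSO and onto transfected COS-1 cells for 24 h. Normalized firefly/Renilla fold vs vehicle; n=3, t-test.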

rat PPARα = molecular target: T3, rat PPARα (Rattus norvegicus, UniProt P37230); test: Rat PPARα reporter gene assay in COS-1 cells; assay type: cell-based; details: concentration showing 20% of the agonistic activity of 30 μM BZF; ±SD
T3 sequence (P37230 1-468): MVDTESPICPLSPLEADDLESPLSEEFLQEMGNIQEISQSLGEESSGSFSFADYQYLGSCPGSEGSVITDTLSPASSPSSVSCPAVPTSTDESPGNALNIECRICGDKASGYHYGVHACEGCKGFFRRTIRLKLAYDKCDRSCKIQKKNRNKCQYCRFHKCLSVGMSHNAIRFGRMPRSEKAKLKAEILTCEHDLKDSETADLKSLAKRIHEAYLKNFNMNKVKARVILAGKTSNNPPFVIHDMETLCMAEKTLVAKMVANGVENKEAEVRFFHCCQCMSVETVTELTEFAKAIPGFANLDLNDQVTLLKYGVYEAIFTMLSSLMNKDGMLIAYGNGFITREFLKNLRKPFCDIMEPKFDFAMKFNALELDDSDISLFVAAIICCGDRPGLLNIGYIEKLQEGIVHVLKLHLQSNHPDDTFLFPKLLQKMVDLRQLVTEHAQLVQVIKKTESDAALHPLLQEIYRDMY

mouse CAR = details: cited from earlier work
rat CAR [5] = molecular target: T2, rat CAR; details: ref Omiecinski et al., 2011a; cited from earlier work

Row | Molecule | Agonistic activity REC20 PXR (rat PXR [1]) | Agonistic activity REC20 CAR (rat CAR [2]) | Inverse agonistic activity RIC20 CAR (rat CAR [2]) | Change of PXR activity upon incubation with rat liver microsomes (rat PXR [4]) | Agonistic activity REC20 PPARα (rat PPARα) | PXR activity, fold compared with the control (rat PXR [1]; concentration range 1–30 μM) | also measured
1 | pyrethrin |  |  |  |  |  |  | Mouse PPARα activation (mouse PPARα): activated mouse PPARα
2 | CC(C)C(C(=O)OC(C#N)c1cccc(Oc2ccccc2)c1)c1ccc(Cl)cc1 (stereo not drawn) [fenvalerate] | 0.617 ± 0.138 µM | - ^c (No effect (REC20 > 30 μM)) | 0.846 µM and 0.846 ± 0.394 µM | markedly decreased; also recorded: significantly decreased | - ^c (No effect (REC20 > 30 μM)) |  | Human CAR agonistic activity (human CAR; ref Abass et al. (2012)): possessed agonistic activity; Human CAR agonistic activity (human CAR; ref Baldwin and Roling (2009)): agonists; Effect on CAR activation induced by artemisinin (rat CAR [2]; artemisinin 10 μM, test compound 0.1–30 μM): significantly inhibited CAR activation by artemisinin; CAR inverse agonistic activity (in words) (rat CAR [2]): showed CAR inverse agonistic activity; Change of CAR inverse agonistic activity after incubation with liver microsomes (rat CAR [3]): tended to decrease; Mouse CAR agonistic activity (mouse CAR; ref Abass et al. (2012)): not mouse CAR; Mouse CAR agonistic activity (mouse CAR; ref Baldwin and Roling (2009)): agonists
3 | Clc1cnc(Oc2ccc(Oc3ncc(Cl)cc3Cl)cc2)c(Cl)c1 [TCPOBOP, 1,4-bis[2-(3,5-dichloropyridyloxy)]benzene] |  |  |  |  |  |  | Rat CAR activity (rat CAR [5]): inactive toward rat CAR
4 | CC1(C)[C@H](C(=O)OCc2cccc(Oc3ccccc3)c2)[C@@H]1C=C(Cl)Cl [cis-permethrin] | 0.329 ± 0.0472 µM | - ^c (No effect (REC20 > 30 μM)) | - ^c (No effect (REC20 > 30 μM)) | decreased | - ^c (No effect (REC20 > 30 μM)) | about 3 fold | CAR agonistic activity (in words) (rat CAR [2]): showed CAR agonistic activity at higher concentrations; also recorded: weak CAR agonistic activity
5 | Clc1ccc(-c2nc3sccn3c2C=NOCc2ccc(Cl)c(Cl)c2)cc1 [CITCO, 6-(4-chlorophenyl)imidazo[2,1-b][1,3]thiazole-5-carbaldehyde O-(3,4-dichlorobenzyl)oxime] |  |  |  |  |  |  | Rat CAR activity (rat CAR [5]): inactive toward rat CAR
6 | CC1(C)C(C=C(Cl)Cl)C1C(=O)OC(C#N)c1cccc(Oc2ccccc2)c1 (stereo not drawn) [cypermethrin] | 0.468 ± 0.0267 µM | - ^c (No effect (REC20 > 30 μM)) | - ^c (No effect (REC20 > 30 μM)) |  | - ^c (No effect (REC20 > 30 μM)) | about 3 fold | Human CAR agonistic activity (human CAR; ref Baldwin and Roling (2009)): agonists; PXR activity, fold compared with the control (rat PXR [1]; 1 μM or lower): about 2 fold; Mouse CAR agonistic activity (mouse CAR; ref Baldwin and Roling (2009)): agonists
7 | CC1(C)[C@H](C=C(Cl)Cl)[C@H]1C(=O)OCc1cccc(Oc2ccccc2)c1 [trans-permethrin] | 0.674 ± 0.0526 µM | 4.19 µM and 4.19 ± 3.26 µM | - ^c (No effect (REC20 > 30 μM)) | decreased | - ^c (No effect (REC20 > 30 μM)) | about 3 fold | PXR activity, fold compared with the control (rat PXR [1]; 1 μM or lower): about 2 fold; CAR agonistic activity (in words) (rat CAR [2]): showed CAR agonistic activity at higher concentrations; also recorded: weak CAR agonistic activity
8 | CC(C)=C[C@@H]1[C@@H](C(=O)OCc2coc(Cc3ccccc3)c2)C1(C)C [bioresmethrin] | 1.92 ± 0.724 µM | - ^c (No effect (REC20 > 30 μM)) | - ^c (No effect (REC20 > 30 μM)) | slightly decreased | - ^c (No effect (REC20 > 30 μM)) |  | PXR agonistic activity (in words) (rat PXR [1]; up to 30 μM): relatively weak activities; CAR inverse agonistic activity (in words) (rat CAR [2]): showed CAR inverse agonistic activity
